The values that follow come from ChEMBL document CHEMBL4311977, “Design and synthesis of parthenolide and 5-fluorouracil conjugates as potential anticancer agents against drug resistant hepatocellular carcinoma” (Eur J Med Chem, 2019).

Where a name gives a salt, the structure may show the parent alone. A value given as a limit tells only on which side of the number the result lay.

Data set [1] deals with Bel7402/5-FU. The data set can be described thus: Antiproliferative activity against human Bel7402/5-FU incubated for 72 hrs by MTT assay. Type of data set: functional, cell-based. The method, boiled down: (§1)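 Bel-7402 and its 5-FU-resistant subline were kept in RPMI-1640 with 10% FBS and 1% penicillin/streptomycin at 37 °C under 5% CO2. Cells were seeded at 5000 per well and left for 12 h, then exposed to a concentration series for 72 h. MTT stock (5 mg/mL) was added for 4 h and the product dissolved in DMSO. OD was read at 570 nm and IC50 obtained by curve fitting.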

Data set [2] relates to Bel-7402. Description: Antiproliferative activity against human Bel7402 incubated for 72 hrs by MTT assay. The note with it: Bel-7402, 72 h. Type of data set: functional, cell-based. The method, boiled down:
as §1

Data set [3] in a line: Oral bioavailability in canine at 100 mg/kg. The format is ADME, organism-based, Canis lupus familiaris. Conditions: dog, in vivo.
Data set [4] in a line: Oral bioavailability in mouse at 100 mg/kg. The format is ADME, organism-based. The note with it: in vivo.
The test system of data set [5] is Bel7402/5-FU. The data set can be described thus: Induction of apoptosis in human Bel7402/5-FU assessed as necrotic cells at 5 uM incubated for 48 hrs by annexinV-FITC/propidium iodide staining based flow cytometry (reference value: 0.157 %). For orientation: Flow cytometry measures light scatter and fluorescence of single cells or particles in a stream.
For data set [6], the system named is Bel7402/5-FU. Description: Induction of apoptosis in human Bel7402/5-FU assessed as viable cells at 5 uM incubated for 48 hrs by annexinV-FITC/propidium iodide staining based flow cytometry (reference value: 96.9 %).
The subject of data set [7] is Bel7402/5-FU. Description: Induction of apoptosis in human Bel7402/5-FU assessed as late apoptotic cells at 5 uM incubated for 48 hrs by annexinV-FITC/propidium iodide staining based flow cytometry (reference value: 0.945 %).
Data set [8] has as its system Bel7402/5-FU. The data set can be described thus: Induction of apoptosis in human Bel7402/5-FU assessed as early apoptotic cells at 5 uM incubated for 48 hrs by annexinV-FITC/propidium iodide staining based flow cytometry (reference value: 20.1 %).

As a reminder, the IC50 is the concentration needed to halve the response being measured. Take `C=C1C(=O)O[C@H]2[C@H]1CC/C(Cn1cc(Cn3cc(F)c(=O)n(Cc4ccc(F)cc4)c3=O)nn1)=C\CC[C@@]1(C)O[C@@H]21`: the IC50 in data set [1] worked out at 4.86 µM; in data set [2] it was 4.91 µM.

As a reminder, the bioavailability is the share of a dose that reaches the circulation, judged against a reference dose that is usually intravenous. Low values mean poor availability, high ones good availability. For the molecule `C/C1=C\CC[C@@]2(C)O[C@H]2[C@H]2OC(=O)[C@@H](CN(C)C)[C@@H]2CC1`, the bioavailability in data set [3] and in data set [4] was 70% in each case.

For the molecule `C=C1C(=O)O[C@H]2[C@H]1CC/C(COC(=O)Cn1cc(F)c(=O)n(Cc3c(F)cccc3F)c1=O)=C\CC[C@@]1(C)O[C@@H]21`, the IC50 in data set [1] stood at 4.98 µM; in data set [2], 4.5 µM.

As to `C=C1C(=O)O[C@H]2[C@H]1CC/C(COC(=O)CCC(=O)OCn1cc(F)c(=O)[nH]c1=O)=C\CC[C@@]1(C)O[C@@H]21`, the IC50 in data set [1] and in data set [2] was greater than 20 µM throughout.

The term viability denotes the share of living cells, or the viability signal relative to a control. For `C=C1C(=O)O[C@@H]2C3O[C@]3(C)CC/C=C(\C)CC[C@@H]12` (stereo partly drawn), the Activity in data set [5] is recorded as 1.29%; in data set [7], 2.52%; in data set [8], 1.75%. Besides, the IC50 in data set [1] amounted to 13 µM; in data set [2], 8.62 µM. In addition, the viability at 5 µM in data set [6] is 94.3%.

Consider `C=C1C(=O)O[C@H]2[C@H]1CC/C(COC(=O)Cn1cc(F)c(=O)[nH]c1=O)=C\CC[C@@]1(C)O[C@@H]21`, for which the IC50 in data set [1] and in data set [2] was greater than 20 µM throughout.

As to `C=C1C(=O)O[C@H]2[C@H]1CC/C(COC(=O)Cn1cc(F)c(=O)n(Cc3ccc(F)cc3F)c1=O)=C\CC[C@@]1(C)O[C@@H]21`, the figures for the IC50 in data set [1] and in data set [2] were 5.01 µM and 3.67 µM, respectively.

`C=C1C(=O)O[C@H]2[C@H]1CC/C(COC(=O)Cn1cc(F)c(=O)n(Cc3ccc(F)c(F)c3)c1=O)=C\CC[C@@]1(C)O[C@@H]21`: the IC50 in data set [1] was determined as 4.48 µM; in data set [2], 2.7 µM.

In the case of `C=C1C(=O)O[C@H]2[C@H]1CC/C(COC(=O)Cn1cc(F)c(=O)n(C)c1=O)=C\CC[C@@]1(C)O[C@@H]21`, the IC50 was determined as 11.7 µM in data set [1] and 9.4 µM in data set [2].

As to `C=C1C(=O)O[C@H]2[C@H]1CC/C(COC(=O)Cn1cc(F)c(=O)n(CCC)c1=O)=C\CC[C@@]1(C)O[C@@H]21`, the IC50 was found to be 9.11 µM in data set [1] and 8.58 µM in data set [2].

For the molecule `C=C1C(=O)O[C@H]2[C@H]1CC/C(COC(=O)Cn1cc(F)c(=O)n(Cc3ccc(Br)cc3)c1=O)=C\CC[C@@]1(C)O[C@@H]21`, the 50% inhibitory concentration (IC50) in data set [1] amounted to 3.24 µM; in data set [2], 2.67 µM.

`C=C1C(=O)O[C@H]2[C@H]1CC/C(COC(=O)Cn1cc(F)c(=O)n(Cc3ccc(F)cc3)c1=O)=C\CC[C@@]1(C)O[C@@H]21`: the IC50 in data set [2] worked out at 2.73 µM.

`C=C1C(=O)O[C@H]2[C@H]1CC/C(COC(=O)CCC(=O)NCCCCCCNC(=O)Cn1cc(F)c(=O)[nH]c1=O)=C\CC[C@@]1(C)O[C@@H]21`: the IC50 in data set [1] and in data set [2] was greater than 20 µM each time.

As for `C=C1C(=O)O[C@H]2[C@H]1CC/C(COC(=O)Cn1cc(F)c(=O)n(Cc3ccccc3)c1=O)=C\CC[C@@]1(C)O[C@@H]21`, the results for the IC50 in data set [1] and in data set [2] were 4.27 µM and 3.98 µM, respectively.

`C=C1C(=O)O[C@H]2[C@H]1CC/C(COC(=O)Cn1cc(F)c(=O)n(Cc3ccc(Cl)cc3)c1=O)=C\CC[C@@]1(C)O[C@@H]21`: the IC50 amounted to 2.42 µM in data set [1] and 2.56 µM in data set [2].

In the case of `C=C1C(=O)O[C@H]2[C@H]1CC/C(COC(=O)Cn1cc(F)c(=O)n(Cc3ccc([N+](=O)[O-])cc3)c1=O)=C\CC[C@@]1(C)O[C@@H]21`, the IC50 in data set [1] turned out to be 4.34 µM; in data set [2] it was 4.07 µM.

In the case of `O=c1[nH]cc(F)c(=O)[nH]1` [FLUOROURACIL], the Activity is 2.164% in data set [5], 0.073% in data set [7] and 1.85% in data set [8]. Besides, the IC50 in data set [1] is greater than 400 µM; in data set [2], 7.36 µM. Also, the viability at 5 µM in data set [6] is 27.4%.

As for `C=C1C(=O)O[C@H]2[C@H]1CC/C(Cn1cc(Cn3cc(F)c(=O)n(Cc4ccccc4)c3=O)nn1)=C\CC[C@@]1(C)O[C@@H]21`, the values for the IC50 in data set [1] and in data set [2] were 8.84 µM and 9.16 µM, respectively.

In the case of `C=C1C(=O)O[C@H]2[C@H]1CC/C(COC(=O)Cn1cc(F)c(=O)n(Cc3cccc(F)c3)c1=O)=C\CC[C@@]1(C)O[C@@H]21`, the IC50 stood at 3.7 µM in data set [1] and 2.53 µM in data set [2].

With `C=C1C(=O)O[C@H]2[C@H]1CC/C(Cn1cc(Cn3cc(F)c(=O)[nH]c3=O)nn1)=C\CC[C@@]1(C)O[C@@H]21`, the IC50 in data set [1] and in data set [2] was greater than 20 µM in each case.

On to `C=C1C(=O)O[C@H]2[C@H]1CC/C(COC(=O)CCC(=O)N1CCN(C(=O)Cn3cc(F)c(=O)n(Cc4ccccc4)c3=O)CC1)=C\CC[C@@]1(C)O[C@@H]21`, for which the IC50 in data set [1] and in data set [2] was greater than 20 µM each time.

Turning to `C=C1C(=O)O[C@H]2[C@H]1CC/C(COC(=O)Cn1cc(F)c(=O)n(Cc3ccccc3F)c1=O)=C\CC[C@@]1(C)O[C@@H]21`, the results for the IC50 in data set [1] and in data set [2] were 3.83 µM and 3.77 µM, respectively.

For `C=C1C(=O)O[C@H]2[C@H]1CC/C(COC(=O)Cn1cc(F)c(=O)n(Cc3cc(F)ccc3F)c1=O)=C\CC[C@@]1(C)O[C@@H]21`, the values for the IC50 in data set [1] and in data set [2] were 4.61 µM and 3.06 µM, respectively.

For the molecule `C=C1C(=O)O[C@H]2[C@H]1CC/C(COC(=O)CCC(=O)N1CCN(C(=O)Cn3cc(F)c(=O)[nH]c3=O)CC1)=C\CC[C@@]1(C)O[C@@H]21`, the IC50 in data set [1] and in data set [2] was greater than 20 µM in each case.

Consider `C=C1C(=O)O[C@H]2[C@H]1CC/C(COC(=O)CCC(=O)NCCCCCCNC(=O)Cn1cc(F)c(=O)n(Cc3ccccc3)c1=O)=C\CC[C@@]1(C)O[C@@H]21`, for which the IC50 worked out at 16.2 µM in data set [1] and 18.3 µM in data set [2].

`COc1cccc2c1C(=O)c1c(O)c3c(c(O)c1C2=O)C[C@@](O)(C(=O)CO)C[C@@H]3O[C@H]1C[C@H](N)[C@H](O)[C@H](C)O1` [DOXORUBICIN HYDROCHLORIDE] gave an IC50 in data set [1] of 8.36 µM.
